The subject of data set [1] is SR Ca^2+ overload related tachyarrhythmias in CPVT. The following applies: cited from earlier work.
The test system of data set [2] is ICR mice. In words: H&E staining pathological examination of heart. It is filed as in vivo. Particulars: 12 h after intravenous injection, n = 6. The gist of the method:
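Twelve hours after intravenous dosing (test compound at 5 mg/kg peptide equivalent, free peptide, empty carrier or control; n = 6), heart tissue was fixed in 4 % paraformaldehyde. It then underwent routine hematoxylin-eosin staining for histopathological examination.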

The subject of another data set is cardiac tissue. In words: Cardiac immunohistochemistry with OpiCa1 polyclonal antibody. It is filed as in vivo. The following applies: mice, 12 h, self-prepared OpiCa1 polyclonal antibody, n = 6; in words.
The target of a further data set is RyRs. The following applies: read-out: affinity between OpiCa1 and RyRs; cited from earlier work.
Data set [3] has as its system ICR mice. In words: Blood biochemical examinations. It is filed as in vivo. Particulars: i.v. 5 mg/kg OpiCa1 equivalent, 12 h, n = 6. The gist of the method:
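Blood was drawn from the inner canthus into anticoagulant tubes 12 h after dosing and assayed for ALT, AST, CK, CK-MB, LDH, creatinine and uric acid. Data are mean ± SD; two-group comparisons used two-tailed Mann-Whitney tests.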

A further data set deals with H9C2 cells. Description: Flow cytometry, Annexin V-FITC / propidium iodide apoptosis. The following applies: 100 μM OpiCa1, 12 h, Annexin V-FITC/PI flow cytometry. In kind it is cell-based, rat. In general terms: In flow cytometry, cells or beads pass a laser one at a time.
Data set [4] can be described thus: Plasma OpiCa1 concentration in vivo by ELISA. The following applies: mice, injection of free OpiCa1 5 mg/kg.

Consider two substances from PMC10682124 (Materials Today Bio, 2023).

Regarding Imperacalcin, in data set [1], the “antagonism of SR Ca^2+ overload related tachyarrhythmias” value was “can antagonize SR Ca^2+ overload related tachyarrhythmias such as PVCs and non-sustained BVTs in CPVT”.
For Opicalcin1 [OpiCa1], the “pathological examination of heart (H&E)” value in the data set on ICR mice [2] was “clear myocardial fibers and stripes”. In addition, the “distribution in cardiac tissue by immunohistochemistry” value with cardiac tissue is reported as “significantly distributed in cardiac tissue”. Besides, at RyRs, the Kd was around 0.3 nM. Besides, in the data set on ICR mice [3], the “cardiac function (CK, CK-MB, and LDH)” value is on record as “no significant differences”; the “liver function (ALT and AST)” value is recorded as “no significant differences”; the “renal function (Crea and UA)” value is on record as “no significant differences”. Besides, in the data set on H9C2 cells, the “proportion of apoptotic cells” value is given as “about 1.5%”. Further, the “time to complete disappearance from plasma” value in data set [4] is at most 48 h.
